# Data published in ChEMBL document CHEMBL1153229, “The first synthetic agonists of FFA2: Discovery and SAR of phenylacetamides as allosteric modulators” (Bioorg Med Chem Lett, 2010).
# How the values were obtained:
# [1] = target: T1, Free fatty acid receptor 2 (Homo sapiens, UniProt O15552); test: Agonist activity at human FFA2 receptor expressed in CHO cells assessed as inhibition of forskolin-induced cAMP production; type: functional, cell-based
# T1 sequence (O15552 whole entry): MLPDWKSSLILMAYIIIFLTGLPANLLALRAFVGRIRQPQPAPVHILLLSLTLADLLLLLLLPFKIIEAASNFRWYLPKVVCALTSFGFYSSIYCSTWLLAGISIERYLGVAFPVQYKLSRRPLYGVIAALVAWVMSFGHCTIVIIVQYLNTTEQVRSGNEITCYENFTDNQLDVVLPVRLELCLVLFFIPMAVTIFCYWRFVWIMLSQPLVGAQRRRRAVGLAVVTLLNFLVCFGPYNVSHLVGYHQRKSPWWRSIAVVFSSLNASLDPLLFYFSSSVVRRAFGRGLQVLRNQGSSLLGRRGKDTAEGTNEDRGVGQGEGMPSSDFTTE
# Summary of the method: (§1)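 Suspended cells, 10,000 per well, in Hank's balanced salt solution with 25 mM HEPES and 0.01% (w/v) BSA. Stimulated with forskolin (5 μM final) plus serially diluted test ligands, room temperature for 30 min. Antibody and lysis reagents then added, followed by overnight dark incubation with detection solution. Luminescence read (RLU). Efficacy expressed relative to acetate. Means of four experiments.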
# [2] = target: T2, Free fatty acid receptor 2 (Homo sapiens) (UniProt O15552); test: Agonist activity at human FFA2 receptor expressed in CHO cells assessed as inhibition of forskolin-induced cAMP production relative to acetate; type: functional, cell-based; summary of the method: as §1
# T2 sequence (whole entry): T1 sequence (O15552 whole entry)
# [3] = target: T3, Free fatty acid receptor 2 (Mus musculus) (UniProt Q8VCK6); test: Agonist activity at mouse FFA2 receptor expressed in CHO cells assessed as inhibition of forskolin-induced cAMP production; type: functional, cell-based; summary of the method: as §1
# T3 sequence (whole entry): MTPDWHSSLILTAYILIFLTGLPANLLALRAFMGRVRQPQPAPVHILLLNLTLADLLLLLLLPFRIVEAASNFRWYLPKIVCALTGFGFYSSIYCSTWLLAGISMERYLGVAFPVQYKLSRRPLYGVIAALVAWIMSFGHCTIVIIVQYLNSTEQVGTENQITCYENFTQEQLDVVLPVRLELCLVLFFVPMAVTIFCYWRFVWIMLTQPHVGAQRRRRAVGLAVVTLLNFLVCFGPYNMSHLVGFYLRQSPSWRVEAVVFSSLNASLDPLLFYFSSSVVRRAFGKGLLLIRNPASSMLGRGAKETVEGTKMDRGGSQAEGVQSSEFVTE
# [4] = test system: 3T3-L1; test: Inhibition of lipolysis in mouse 3T3L1 cells; type: functional, cell-based
# Summary of the method: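 Lipolysis measured in 3T3L1 adipocytes across a concentration range of test compound. Sensitivity to pertussis toxin treatment also examined. Means of three experiments.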
# [5] = Mean residence time in Sprague-Dawley rat at 0.5 mg/kg, iv; type: ADME, organism-based; set-up: dose 0.5 mg/kg, route intravenous; conditions: in vivo
# Summary of the method: (§2)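 Male Sprague-Dawley rats dosed 0.5 mg/kg iv.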
# [6] = test system: Rattus norvegicus; test: Clearance in Sprague-Dawley rat at 0.5 mg/kg, iv; type: ADME, organism-based; set-up: dose 0.5 mg/kg, route intravenous; conditions: in vivo; summary of the method: as §2
# [7] = Volume of distribution at steady state in Sprague-Dawley rat at 0.5 mg/kg, iv; type: ADME, organism-based; set-up: dose 0.5 mg/kg, route intravenous; conditions: in vivo, read-out: Vdss; summary of the method: as §2
# [8] = test system: Rattus norvegicus; test: AUC in Sprague-Dawley rat at 0.5 mg/kg, iv; type: ADME, organism-based, Plasma; set-up: dose 0.5 mg/kg, route intravenous; conditions: in vivo; summary of the method: as §2
# [9] = Tmax in mouse at 5 mg/kg, po; type: ADME, organism-based; set-up: dose 5 mg/kg, route oral; conditions: in vivo
# [10] = Mean residence time in mouse at 5 mg/kg, po; type: ADME, organism-based; set-up: dose 5 mg/kg, route oral; conditions: in vivo
# [11] = Cmax in mouse at 5 mg/kg, po; type: ADME, organism-based; set-up: dose 5 mg/kg, route oral; conditions: in vivo
# [12] = AUC in mouse at 5 mg/kg, po; type: ADME, organism-based; set-up: dose 5 mg/kg, route oral; conditions: plasma
# [13] = Metabolic stability in rat liver microsomes assessed as compound remaining after 30 mins; type: ADME, Microsome; conditions: read-out: Stability
# Summary of the method: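 Incubated with rat liver microsomes; percent parent remaining at 30 min.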
Compound,IC50 [1] [nM],Efficacy [2] [%],other results
Cc1cnc(NC(=O)[C@H](c2ccc(Cl)cc2)C(C)C)s1,800,99,Activity [3]: 1.4 µM; inhibition [4]: Dose-dependent effect
CC(C)[C@H](C(=O)Nc1ncc(Cl)s1)c1ccc(Cl)cc1,700,100,MRT [5]: 4.2 h; CL [6]: 33 mL/min/kg; Vd [7]: 8.3 L/kg; AUC [8]: 0.249 µg·h/mL
CC(C)(C)[C@H](C(=O)Nc1ncc(Cl)s1)c1ccc(Cl)cc1,1000,97,MRT [5]: 9 h; Tmax [9]: 2 h; MRT [10]: 7.6 h; CL [6]: 8 mL/min/kg; Vd [7]: 4.4 L/kg; Cmax [11]: 569 ng/mL; AUC [8]: 1.03 µg·h/mL; AUC [12]: 4550 µg·h/mL
CC(C)(C)[C@H](C(=O)Nc1ncc(-c2ccccc2)s1)c1ccc(Cl)cc1,700,111,MRT [5]: 9.1 h; Tmax [9]: 2 h; MRT [10]: 9.2 h; CL [6]: 5.33 mL/min/kg; Vd [7]: 2.7 L/kg; Cmax [11]: 1870 ng/mL; AUC [8]: 1.67 µg·h/mL; AUC [12]: 18600 µg·h/mL
CC(C)[C@H](C(=O)Nc1nccs1)c1ccc(Cl)cc1,700,100,remaining at 0.5 h [13]: 2%; MRT [5]: 1.1 h; Tmax [9]: 1 h; Activity [3]: 1 µM; MRT [10]: 1.8 h; CL [6]: 107 mL/min/kg; Vd [7]: 7 L/kg; Cmax [11]: 5 ng/mL; AUC [8]: 0.079 µg·h/mL; AUC [12]: 10 µg·h/mL; inhibition [4]: Dose-dependent effect
CO/C(=N\c1nccs1)[C@H](c1ccc(Cl)cc1)C(C)C,> 100000,< 30,–
CC(C)(C)[C@H](C(=O)Nc1ncc(C(O)(C(F)(F)F)C(F)(F)F)s1)c1ccc(Cl)cc1,1200,113,–
CC(C)C(c1ccc(Cl)cc1)S(=O)(=O)Nc1nccs1 (racemic),> 100000,< 30,–
CN(C)c1cnc(NC(=O)[C@H](c2ccc(Cl)cc2)C(C)(C)C)s1,1600,112,–
O=C(Nc1nccs1)[C@@H](CC1CC1)c1ccc(Cl)cc1,8800,72,–
CC[C@H](C(=O)Nc1nccs1)c1ccc(Cl)cc1,5000,105,–
CC(C)C(C(=O)Nc1nc2ccccc2[nH]1)c1ccc(Cl)cc1 (racemic),5200,84,–
CC(C)[C@@H](C(=O)Nc1nccs1)c1ccc(Cl)cc1,> 100000,< 30,–
CC(C)[C@H](C(=O)Nc1ncns1)c1ccc(Cl)cc1,2000,99,–
CC(C)[C@H](C(=O)Nc1nnc(C(F)(F)F)s1)c1ccc(Cl)cc1,1900,115,–
O=C(Nc1ncc(F)s1)C1(c2ccc(Cl)cc2)CCC1,1500,89,–
CN1CCN(c2cnc(NC(=O)[C@H](c3ccc(Cl)cc3)C(C)(C)C)s2)CC1,3800,113,–
CC(C)[C@H](NS(=O)(=O)c1nccs1)c1ccc(Cl)cc1,> 100000,< 30,–
CC(C)(C)[C@H](C(=O)Nc1ncc(Br)s1)c1ccc(Cl)cc1,700,95,–
